Measurements from ChEMBL document CHEMBL1142312, “Anti-Plasmodium activity of tetrazolium salts” (Bioorg Med Chem, 2008).
Several values for one entry are separate records, joined by “and”; a condition that tells them apart may be missing. Equal entries are not always repeated.

Tests used:
[1] = Inhibition of glutathione reduction of nitrotetrazolium blue chloride
CHO = assay: (§1) Toxicity in CHO cells; type: cell-based, Cricetulus griseus; conditions: cho
Procedure, shortened: (§2)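 CHO cells grown to 50% confluency in RPMI-1640 with 10% fetal calf serum, 25 mM Hepes and gentamicin. Serial dilutions made from a 10 mg/mL DMSO stock; DMSO-only controls. After 48 h, MTT (10 mg/mL in medium) added for 1 h, then DMSO added and absorbance read at 650 nm. IC50 by non-linear regression of dose–response; mean ± SE of four determinations.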

[2] = as §1; type: cell-based, Cricetulus griseus; conditions: Chinese hamster (Cricetulus griseus), CHO cells
Procedure, shortened: as §2

[3] = Ratio of IC50 for CHO cells to IC50 for Plasmodium falciparum; type: functional
Plasmodium falciparum = assay: Antimalarial activity against Plasmodium falciparum in LDH reporter assay; type: functional, organism-based
Procedure, shortened: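 P. falciparum line ItG cultured in O+ human erythrocytes in RPMI-1640 with 10% human serum and 50 μM hypoxanthine. Twofold serial dilutions from 10 mg/mL DMSO stock, 2% hematocrit, 2% parasitemia. Incubated 72 h at 37 °C under 95% N2/3% CO2/2% O2. Parasite LDH assay read at 650 nm after 1 h. IC50 by non-linear regression, mean ± SE of four determinations.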

Row | IC50 (Plasmodium falciparum) | IC50 (Plasmodium falciparum; Plasmodium falciparum) [µM] | SMILES | IC50 [1] [µM] | IC50 (CHO) [µM] | IC50 [2] [µM] | Ratio IC50 [3]
1 |  |  | O=S(=O)(O)c1cc(N=C=S)ccc1/C=C/c1ccc(N=C=S)cc1S(=O)(=O)O | 31 |  |  | 
2 |  |  | CC(=O)Nc1ccc(/C=C/c2ccc(N=C=S)cc2S(=O)(=O)O)c(S(=O)(=O)O)c1 | 2.7 |  |  | 
3 | 9.1 µM and 4.5 µM |  | O=[N+]([O-])c1ccc(-[n+]2nc(-c3ccccc3)nn2-c2ccccc2)cc1.[Cl-] |  | 12 | 16.2 | 1.8 and 2.7
4 |  | 0.41 | Clc1cccc(-c2nn(-c3ccc(OCc4ccccc4)cc3)[n+](-c3ccccc3)n2)c1.[Cl-] |  |  | 38 | 92.7
